The record followed here is ChEMBL document CHEMBL1151199, “5-methylcoumaranones from Mutisia friesiana and their bioactivity” (2004).

Assay [1] concerns Staphylococcus aureus. Nature of the assay: Antibacterial activity against Staphylococcus aureus ATCC 29213 at 10 ug/disk after 48 hrs by standard paper sensitivity disk-agar plate method. To be noted: ATCC 29213, 48 h, read-out: IZ. Format: functional.
The subject of assay [2] is Cladosporium cucumerinum. Kind of assay: Antifungal activity against Cladosporium cucumerinum at 10 ug/spot after 2 to 3 days by bioautographic assay. Format: functional. In a few lines:
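TLC bioautography: samples spotted onto a TLC plate with graduated capillaries and assayed against the plant pathogen Cladosporium cucumerinum. Activity is read as the diameter (mm) of the inhibition zone around the spot. Benomyl served as the reference fungicide.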

For another assay, the system named is Escherichia coli. Nature of the assay: Antibacterial activity against Escherichia coli ATCC 25922 at 100 ug/disk after 48 hrs by standard paper sensitivity disk-agar plate method. The class given is functional, organism-based. In a few lines: (§1)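 Agar in Petri dishes inoculated with the test organism (E. coli ATCC 25922, S. aureus ATCC 29213 or C. albicans BE 138/99). Samples were loaded at 100 µg per 5 mm paper disk, and the disks were placed on the agar. The read-out was the diameter of the inhibition zone in mm.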

Assay [3] has as its system Staphylococcus aureus. Kind of assay: Antibacterial activity against Staphylococcus aureus ATCC 29213 at 100 ug/disk after 48 hrs by standard paper sensitivity disk-agar plate method. To be noted: ATCC 29213, 48 h, read-out: IZ. Format: functional. The method in brief: as §1
Assay [4] has as its system Cladosporium cucumerinum. Nature of the assay: Antifungal activity against Cladosporium cucumerinum at 100 ug/spot after 2 to 3 days by bioautographic assay. The class given is functional. The method in brief:
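Each sample was dissolved at 10 mg ml-1 in CH2Cl2, and 10 µL was spotted onto a TLC plate by graduated capillary, giving 100 µg/spot. The plate was then assayed bioautographically against Cladosporium cucumerinum. Benomyl served as the reference fungicide, applied at 10 µg/spot. The read-out was the inhibition zone in mm.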

A further assay concerns Candida albicans. Nature of the assay: Antifungal activity against Candida albicans BE 138/99 at 100 ug/disk after 48 hrs by standard paper sensitivity disk-agar plate method. The class given is functional, organism-based. The method in brief: as §1

The structures appear in SMILES notation. Active and inactive are the calls of the source. The calls are words filed in the database; no cut-off is given here.

As to `CC1(C)S[C@@H]2[C@H](NC(=O)[C@H](N)c3ccccc3)C(=O)N2[C@H]1C(=O)O` [AMPICILLIN], the zone of inhibition at 10 µg/disc with Staphylococcus aureus [1] was 14 mm.
In the case of `CCCCNC(=O)n1c(NC(=O)OC)nc2ccccc21` [BENOMYL], the “inhibition zone (IZ)” value in the assay on Cladosporium cucumerinum [2] is recorded as 20 mm.
Take `CC(C)=CCC/C(C)=C/CC1(O)Oc2cccc(C)c2C1=O` (stereo not drawn) [MUTISICOUMARANONE A]: the outcome in the assay on Escherichia coli and with Candida albicans was inactive. Moreover, the zone of inhibition at 100 µg/disc with Staphylococcus aureus [3] was 10 mm. Moreover, the “inhibition zone (IZ)” value with Cladosporium cucumerinum [4] stood at 8 mm.
`CC(C)=CC(O)C(=O)/C(C)=C/CC/C(C)=C/CC1(O)Oc2cccc(C)c2C1=O` (stereo not drawn) [MUTISICOUMARANONE B]: the outcome in the assay on Escherichia coli and in the assay on Candida albicans was inactive. For the same compound, the zone of inhibition at 100 µg/disc in the assay on Staphylococcus aureus [3] is 10 mm. The “inhibition zone (IZ)” value in the assay with Cladosporium cucumerinum [4] is 14 mm.
As to `C/C(=C\CC1(O)Oc2cccc(C)c2C1=O)CC/C=C(\C)C(=O)/C=C/C(C)(C)O` (stereo not drawn) [MUTISICOUMARANONE C], the result with Escherichia coli and in the assay on Candida albicans was inactive. Further, the zone of inhibition at 100 µg/disc with Staphylococcus aureus [3] was determined as 10 mm. For the same compound, the “inhibition zone (IZ)” value in the assay with Cladosporium cucumerinum [4] was 14 mm.
With `CC(C)=CCC(O)/C(C)=C/CC/C(C)=C/CC1(O)Oc2cccc(C)c2C1=O` (stereo not drawn) [MUTISICOUMARANONE D], the result with Escherichia coli and with Candida albicans was inactive. Also, the zone of inhibition at 100 µg/disc in the assay with Staphylococcus aureus [3] is 10 mm. Besides, the “inhibition zone (IZ)” value in the assay on Cladosporium cucumerinum [4] is on record as 10 mm.
